In PMC2782628 (Journal of medicinal chemistry, 2009):

Assays:
recombinant human eNOS = recombinant human eNOS (Homo sapiens, UniProt P29474); test: NOS enzyme assay; format: biochemical; details: iNOS vs eNOS
Outline: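 The eNOS buffer also had 20 µg/mL calmodulin and 1 mM CaCl2. [3H]arginine started the reaction, 30 min at room temperature. SPA arginine-binding beads stopped it; counted after 2 h. Mean ± S.D., N≥3.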

iNOS = iNOS (Mus musculus, UniProt P29477); test: Blocking study of [18F]9 uptake in LPS-treated mice; format: in vivo, C57BL/6N mice
recombinant human iNOS = recombinant human iNOS (Homo sapiens, UniProt P35228); test: NOS enzyme assay; format: biochemical; details: for activity in the iNOS assay: structure-activity discussion
Sequence of recombinant human iNOS (P35228 whole entry): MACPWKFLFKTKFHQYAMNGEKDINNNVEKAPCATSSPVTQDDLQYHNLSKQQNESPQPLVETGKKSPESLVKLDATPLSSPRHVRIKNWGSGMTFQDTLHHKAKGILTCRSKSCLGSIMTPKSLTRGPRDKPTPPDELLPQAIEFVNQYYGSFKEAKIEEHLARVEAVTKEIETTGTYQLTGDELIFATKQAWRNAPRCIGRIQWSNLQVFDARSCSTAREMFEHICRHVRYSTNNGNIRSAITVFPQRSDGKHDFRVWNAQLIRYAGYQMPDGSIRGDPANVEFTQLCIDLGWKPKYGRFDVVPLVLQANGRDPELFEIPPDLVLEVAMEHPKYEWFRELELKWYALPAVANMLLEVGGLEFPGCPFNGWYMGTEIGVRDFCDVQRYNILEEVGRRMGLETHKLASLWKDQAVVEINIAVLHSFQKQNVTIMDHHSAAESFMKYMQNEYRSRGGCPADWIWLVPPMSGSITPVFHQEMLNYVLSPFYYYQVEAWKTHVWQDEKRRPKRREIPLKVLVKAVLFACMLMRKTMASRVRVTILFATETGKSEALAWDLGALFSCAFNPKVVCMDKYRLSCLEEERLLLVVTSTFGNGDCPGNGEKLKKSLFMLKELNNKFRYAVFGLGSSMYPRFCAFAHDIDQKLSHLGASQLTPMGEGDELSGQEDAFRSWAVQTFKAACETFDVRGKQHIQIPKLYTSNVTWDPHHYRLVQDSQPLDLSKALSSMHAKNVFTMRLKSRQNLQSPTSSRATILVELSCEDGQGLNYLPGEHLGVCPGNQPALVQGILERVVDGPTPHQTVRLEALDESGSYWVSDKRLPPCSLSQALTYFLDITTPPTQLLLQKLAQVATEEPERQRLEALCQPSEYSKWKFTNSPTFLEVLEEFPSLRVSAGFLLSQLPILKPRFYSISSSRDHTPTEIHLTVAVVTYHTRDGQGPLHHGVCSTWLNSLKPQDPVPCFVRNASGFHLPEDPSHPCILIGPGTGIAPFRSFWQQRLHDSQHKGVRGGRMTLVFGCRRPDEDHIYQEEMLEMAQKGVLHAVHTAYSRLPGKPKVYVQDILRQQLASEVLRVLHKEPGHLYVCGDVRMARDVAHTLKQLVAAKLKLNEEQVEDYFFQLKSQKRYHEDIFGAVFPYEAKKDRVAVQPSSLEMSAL
Outline: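 Recombinant iNOS in 50 mM Tris pH 7.4 with 1.0 mM NADPH, 3.8 µM each of FMN, FAD and tetrahydro-L-biopterin, 2.0 mM DTT and 2.0 µM L-arginine. Test compound was diluted in methanol or water. [3H]arginine (0.1 µCi) started the reaction, run 30 min at room temperature. Stopped with yttrium-silicate arginine-binding SPA beads in NaOH; beads settled 2 h, then counted. IC50 from inhibition curves, mean ± S.D., N≥3.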

[1] = In vivo biodistribution time-course study in control vs. LPS-treated mice; design: species or system C57BL/6 mice; details: for Biodistribution Blood / Biodistribution Bone / Biodistribution Brain / Biodistribution Heart / Biodistribution Kidney / Biodistribution Liver / Biodistribution Lung / Biodistribution Muscle: mean ± SD, n = 4
Outline: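 Mature male C57BL/6N mice (6-8 weeks), either given E. coli O127:B8 LPS in PBS (10 mg/kg i.v.) 6 h before tracer or left untreated. HPLC-purified [18F]-labelled test compound (~50 μCi in 10% ethanol/saline) injected i.v. via tail vein. Sacrificed at 5 min, 30 min, 1 h and 2 h. Blood, tissues and organs weighed and gamma-counted against diluted injectate standards, giving %ID/g (mean ± SD).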

In the case of `Cc1cc(N)nc(CCCF)c1` [Compound 18, 6-(3-Fluoropropyl)-4-methylpyridin-2-amine], the “selectivity against eNOS” value (recombinant human eNOS) is reported as “approximately 30 fold”.

In the case of `CC(=N)NCc1cccc(CN)c1` [Compound 1400W, N-(3-(aminomethyl)benzyl)acetamidine], the “tracer ([18F]9) uptake in the lungs and blood of the LPS-treated mice blocked” value (iNOS; mouse, in vivo) is reported as 32%.

`Nc1ccccn1` [Compound 2-AP, 2-aminopyridine, reference compound] showed an IC50 (recombinant human iNOS) of 108 nM.

In the case of `COC(C)Cc1cc(C)cc(N)n1` (centres unmarked) [Compound 13, 6-(2-Methoxypropyl)-4-methylpyridin-2-amine], the “activity in the iNOS assay” value (recombinant human iNOS) is reported as “inactive”.

For `Cc1ccnc(N)c1` [Compound 1, 2-amino-4-methylpyridine], the “blocking of the increased [18F]9 uptake in the LPS-treated mice” value (iNOS; blocking agent 10 mg/kg, i.v., data not shown) was “failed to block”.

For `COCCC(C)Cc1cc(C)cc(N)n1` (centres unmarked) [Compound 27, 6-(4-methoxy-2-methylbutyl)-4-methylpyridin-2-amine], the “activity in the iNOS assay” value (recombinant human iNOS) was “inactive”.

For `CSCCC(C)Cc1cc(C)cc(N)n1` (centres unmarked) [Compound 33, 4-Methyl-6-(2-methyl-4-(methylthio)butyl)pyridin-2-amine], the “activity in the iNOS assay” value (recombinant human iNOS) was “inactive”.

With `Cc1cc(N)nc(CC(C)OCCF)c1` (centres unmarked) [Compound 15, 6-(2-(2-Fluoroethoxy)propyl)-4-methylpyridin-2-amine] the “activity in the iNOS assay” value (recombinant human iNOS) was “inactive”.

With `Cc1cc(N)nc(CC(C)[18F])c1` (centres unmarked) [[^18F]9, [^18F]6-(2-Fluoropropyl)-4-methylpyridin-2-amine] the “Biodistribution Blood” value ([1]; 5 min, Control mice) was 2.37±0.18 %ID/g, the “Biodistribution Blood” value ([1]; 5 min, LPS-treated mice) was 3.69±0.38 %ID/g and the “Biodistribution Blood” value ([1]; 30 min, Control mice) was 1.22±0.16 %ID/g. The “Biodistribution Blood” value ([1]; 30 min, LPS-treated mice) was 2.09±0.35 %ID/g, the “Biodistribution Blood” value ([1]; 1 h, Control mice) was 0.31±0.04 %ID/g and the “Biodistribution Blood” value ([1]; 1 h, LPS-treated mice) was 0.86±0.09 %ID/g. For the same compound, the “Biodistribution Blood” value ([1]; 2 h, Control mice) was 0.27±0.22 %ID/g, the “Biodistribution Blood” value ([1]; 2 h, LPS-treated mice) was 0.23±0.05 %ID/g and the “Biodistribution Bone” value ([1]; 5 min, Control mice) was 1.52±0.36 %ID/g. For the same compound, the “Biodistribution Bone” value ([1]; 5 min, LPS-treated mice) was 1.59±0.15 %ID/g, the “Biodistribution Bone” value ([1]; 30 min, Control mice) was 2.26±0.55 %ID/g and the “Biodistribution Bone” value ([1]; 30 min, LPS-treated mice) was 3.70±1.20 %ID/g. For the same compound, the “Biodistribution Bone” value ([1]; 1 h, Control mice) was 2.57±0.64 %ID/g, the “Biodistribution Bone” value ([1]; 1 h, LPS-treated mice) was 4.30±0.90 %ID/g and the “Biodistribution Bone” value ([1]; 2 h, Control mice) was 5.59±4.20 %ID/g. For the same compound, the “Biodistribution Bone” value ([1]; 2 h, LPS-treated mice) was 3.77±1.41 %ID/g, the “Biodistribution Brain” value ([1]; 5 min, Control mice) was 1.60±0.17 %ID/g and the “Biodistribution Brain” value ([1]; 5 min, LPS-treated mice) was 1.81±0.09 %ID/g. For the same compound, the “Biodistribution Brain” value ([1]; 30 min, Control mice) was 0.28±0.02 %ID/g, the “Biodistribution Brain” value ([1]; 30 min, LPS-treated mice) was 0.52±0.15 %ID/g and the “Biodistribution Brain” value ([1]; 1 h, Control mice) was 0.11±0.02 %ID/g. For the same compound, the “Biodistribution Brain” value ([1]; 1 h, LPS-treated mice) was 0.19±0.03 %ID/g, the “Biodistribution Brain” value ([1]; 2 h, Control mice) was 0.07±0.03 %ID/g and the “Biodistribution Brain” value ([1]; 2 h, LPS-treated mice) was 0.07±0.03 %ID/g. The “Biodistribution Heart” value ([1]; 5 min, Control mice) was 1.50±0.12 %ID/g, the “Biodistribution Heart” value ([1]; 5 min, LPS-treated mice) was 2.03±0.06 %ID/g and the “Biodistribution Heart” value ([1]; 30 min, Control mice) was 0.60±0.05 %ID/g. The “Biodistribution Heart” value ([1]; 30 min, LPS-treated mice) was 1.02±0.16 %ID/g, the “Biodistribution Heart” value ([1]; 1 h, Control mice) was 0.19±0.02 %ID/g and the “Biodistribution Heart” value ([1]; 1 h, LPS-treated mice) was 0.41±0.10 %ID/g. The “Biodistribution Heart” value ([1]; 2 h, Control mice) was 0.08±0.02 %ID/g, the “Biodistribution Heart” value ([1]; 2 h, LPS-treated mice) was 0.12±0.04 %ID/g and the “Biodistribution Kidney” value ([1]; 5 min, Control mice) was 20.6±2.4 %ID/g. The “Biodistribution Kidney” value ([1]; 5 min, LPS-treated mice) was 26.7±4.1 %ID/g, the “Biodistribution Kidney” value ([1]; 30 min, Control mice) was 7.30±0.66 %ID/g and the “Biodistribution Kidney” value ([1]; 30 min, LPS-treated mice) was 10.9±2.8 %ID/g. For the same compound, the “Biodistribution Kidney” value ([1]; 1 h, Control mice) was 2.20±0.25 %ID/g, the “Biodistribution Kidney” value ([1]; 1 h, LPS-treated mice) was 3.95±0.53 %ID/g and the “Biodistribution Kidney” value ([1]; 2 h, Control mice) was 0.80±0.27 %ID/g. The “Biodistribution Kidney” value ([1]; 2 h, LPS-treated mice) was 0.91±0.63 %ID/g, the “Biodistribution Liver” value ([1]; 5 min, Control mice) was 33.2±3.3 %ID/g and the “Biodistribution Liver” value ([1]; 5 min, LPS-treated mice) was 24.6±3.1 %ID/g. For the same compound, the “Biodistribution Liver” value ([1]; 30 min, Control mice) was 10.7±0.3 %ID/g, the “Biodistribution Liver” value ([1]; 30 min, LPS-treated mice) was 7.06±0.28 %ID/g and the “Biodistribution Liver” value ([1]; 1 h, Control mice) was 2.59±0.49 %ID/g. For the same compound, the “Biodistribution Liver” value ([1]; 1 h, LPS-treated mice) was 2.63±0.52 %ID/g, the “Biodistribution Liver” value ([1]; 2 h, Control mice) was 0.74±0.23 %ID/g and the “Biodistribution Liver” value ([1]; 2 h, LPS-treated mice) was 0.42±0.15 %ID/g. The “Biodistribution Lung” value ([1]; 5 min, Control mice) was 3.33±0.28 %ID/g, the “Biodistribution Lung” value ([1]; 5 min, LPS-treated mice) was 4.32±0.32 %ID/g and the “Biodistribution Lung” value ([1]; 30 min, Control mice) was 1.14±0.13 %ID/g. The “Biodistribution Lung” value ([1]; 30 min, LPS-treated mice) was 1.84±0.27 %ID/g, the “Biodistribution Lung” value ([1]; 1 h, Control mice) was 0.31±0.06 %ID/g and the “Biodistribution Lung” value ([1]; 1 h, LPS-treated mice) was 0.73±0.17 %ID/g. For the same compound, the “Biodistribution Lung” value ([1]; 2 h, Control mice) was 0.15±0.03 %ID/g, the “Biodistribution Lung” value ([1]; 2 h, LPS-treated mice) was 0.18±0.09 %ID/g and the “Biodistribution Muscle” value ([1]; 5 min, Control mice) was 1.25±0.06 %ID/g. The “Biodistribution Muscle” value ([1]; 5 min, LPS-treated mice) was 1.64±0.09 %ID/g, the “Biodistribution Muscle” value ([1]; 30 min, Control mice) was 0.71±0.31 %ID/g and the “Biodistribution Muscle” value ([1]; 30 min, LPS-treated mice) was 1.06±0.40 %ID/g. For the same compound, the “Biodistribution Muscle” value ([1]; 1 h, Control mice) was 0.27±0.18 %ID/g, the “Biodistribution Muscle” value ([1]; 1 h, LPS-treated mice) was 0.78±0.47 %ID/g and the “Biodistribution Muscle” value ([1]; 2 h, Control mice) was 0.34±0.27 %ID/g. The “Biodistribution Muscle” value ([1]; 2 h, LPS-treated mice) was 0.23±0.13 %ID/g, the “increase in injected dose/gram (ID/g) in the lungs, LPS-treated vs control mice” value ([1]; 5 min) was 30% and the “increase in injected dose/gram (ID/g) in the lungs, LPS-treated vs control mice” value ([1]; 30 min) was 60%.
